Measurements collected from several papers.
Action: inhibitor
Dihydroorotate dehydrogenase, mitochondrial, putative: Dihydroorotate dehydrogenase, mitochondrial, putative (Plasmodium vivax, UniProt A5K1N1)
HDAC6: Protein deacetylase HDAC6 (HDAC6, Homo sapiens, UniProt Q9UBN7)
KCNH2: Voltage-gated inwardly rectifying potassium channel KCNH2 (KCNH2, Homo sapiens, UniProt Q12809)

SMILES	target	assay	test system	conditions	IC50 [nM]
Cn1nc2c(=O)n(C3CC3)ncc2c1[C@](O)(c1cnc(C(F)(F)F)c(Cl)c1)C(F)(F)F	Dihydroorotate dehydrogenase, mitochondrial, putative	enzyme activity, absorbance			17
Cc1cc(OS(=O)(=O)Oc2ccccc2)cc(C(=O)NO)c1	HDAC6	enzyme activity, fluorescence			3830
CCn1cnc2c([C@@](O)(CC)c3ccc(C(F)(F)F)nc3)n(C)nc2c1=O	Dihydroorotate dehydrogenase, mitochondrial, putative	enzyme activity, absorbance			26
Cc1cc(C(C)(C)C)ccc1OS(=O)(=O)Oc1cc(F)cc(C(=O)NO)c1	HDAC6	enzyme activity, fluorescence			3210
CN(C)C(=O)CN1CCN(c2cnc3c(cc(C(=O)NCc4ccc(Cl)cc4)c(=O)n3CC(=O)N3CC(C)(F)C3)n2)C1=O	KCNH2	ion current, patch clamp			> 40000
C=CS(=O)(=O)c1ccc(Nc2nc(OCC3CCCCC3)c3nc[nH]c3n2)cc1	KCNH2	ion current, patch clamp	HEK293		5940
O=c1oc(-c2cccnc2)nc2ccccc12	Prothrombin (F2, Homo sapiens, UniProt P00734)	enzyme activity, absorbance		pH 7.4	~970
CN(C)C(=O)c1cc2cnc(Nc3ccc(N4CCNCC4)cn3)nc2n1C1CCCC1	3',5'-cyclic-AMP phosphodiesterase 4D (PDE4D, Homo sapiens, UniProt Q08499)	enzyme activity, TR-FRET			> 10000
COc1ccc(C[C@H]2COC(=O)[C@@H]2Cc2ccc(OCC(=O)Nc3ccc(C(=O)Nc4ccccc4N)cc3)c(OC)c2)cc1OC	HDAC6	enzyme activity			> 10000
Cn1nc2c(=O)n(C3CC3)ncc2c1[C@](N)(c1ccc(C(F)(F)F)c(Cl)c1)C1CC1	Dihydroorotate dehydrogenase, mitochondrial, putative	enzyme activity, absorbance			6.7
CC1(F)CN(C(=O)Cn2c(=O)c(C(=O)NCc3ccc(Cl)cc3)cc3nccnc32)C1	KCNH2	ion current, patch clamp			5910
O=C(NO)c1cccc(OS(=O)(=O)Oc2ccc(-c3cccc(C(F)(F)F)c3)cc2)c1	HDAC6	enzyme activity, fluorescence			3100
Cn1nc2c(=O)n(C3CC3)cnc2c1[C@](O)(c1cnc(C(F)(F)F)c(Cl)c1)C(F)(F)F	Dihydroorotate dehydrogenase, mitochondrial, putative	enzyme activity, absorbance			23
O=C(NO)c1cccc(OS(=O)(=O)Oc2ccc(C(F)(F)F)cc2)c1	HDAC6	enzyme activity, fluorescence			842
CNCCN1CCN(c2cnc3c(cc(C(=O)NCc4ccc(Cl)cc4)c(=O)n3CC(=O)N3CC(C)(F)C3)n2)C1=O	KCNH2	ion current, patch clamp			> 40000
Cc1cc(OS(=O)(=O)Oc2ccc(-n3ccnc3)cc2)cc(C(=O)NO)c1	HDAC6	enzyme activity, fluorescence			4750
CC[C@@](N)(c1cnc(C(F)(F)F)c(Cl)c1)c1c2ncn(C3CC3)c(=O)c2nn1C	Dihydroorotate dehydrogenase, mitochondrial, putative	enzyme activity, absorbance			40
COc1cccc(OS(=O)(=O)Oc2cccc(C(=O)NO)c2)c1	HDAC6	enzyme activity, fluorescence			92
COc1ccc2c(C(=S)N(C)CC(=O)O)cccc2c1C(F)(F)F	Aldo-keto reductase family 1 member B10 (AKR1B10, Homo sapiens, UniProt O60218, K125R)	enzyme activity			124
